Source: ChEMBL document CHEMBL4371011, “Pyrrolone Derivatives as Intracellular Allosteric Modulators for Chemokine Receptors: Selective and Dual-Targeting Inhibitors of CC Chemokine Receptors 1 and 2” (J Med Chem, 2018)
Several values for one entry are separate records, joined by “and”; a condition that tells them apart may be missing. Equal values may be shown once. Activity calls are given as the source filed them. No cut-off for these calls is given here.

Columns and labels:
[1] = molecular target: T1, C-C chemokine receptor type 2 (Homo sapiens, UniProt P41597); assay: Displacement of [3H]-CCR2-RA-[R] from human TEV protease site linked CCR2b expressed in human U20S cell membranes co-expressing Gal4-VP16 transcription factor at 1 uM after 120 mins by scintillation spectrometry relative to control
Target sequence in this assay (P41597 whole entry, looked up, the tested form may be a part): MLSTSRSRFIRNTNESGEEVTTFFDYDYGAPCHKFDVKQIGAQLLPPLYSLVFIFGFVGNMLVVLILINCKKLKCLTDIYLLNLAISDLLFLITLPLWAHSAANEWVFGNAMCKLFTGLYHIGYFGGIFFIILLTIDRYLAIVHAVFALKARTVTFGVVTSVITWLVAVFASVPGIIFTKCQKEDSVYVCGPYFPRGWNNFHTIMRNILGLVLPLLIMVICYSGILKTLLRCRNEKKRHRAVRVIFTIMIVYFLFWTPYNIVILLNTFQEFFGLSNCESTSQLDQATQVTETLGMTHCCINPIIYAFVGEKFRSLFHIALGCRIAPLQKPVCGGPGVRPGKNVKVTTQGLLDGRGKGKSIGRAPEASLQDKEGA

[2] = molecular target: T2, C-C chemokine receptor type 1 (Homo sapiens) (UniProt P32246); assay: Displacement of [3H]-CCR2-RA-[R] from human TEV protease site linked CCR1 expressed in human U20S cell membranes co-expressing Gal4-VP16 transcription factor at 1 uM after 120 mins by scintillation spectrometry relative to control
T2 sequence (whole entry): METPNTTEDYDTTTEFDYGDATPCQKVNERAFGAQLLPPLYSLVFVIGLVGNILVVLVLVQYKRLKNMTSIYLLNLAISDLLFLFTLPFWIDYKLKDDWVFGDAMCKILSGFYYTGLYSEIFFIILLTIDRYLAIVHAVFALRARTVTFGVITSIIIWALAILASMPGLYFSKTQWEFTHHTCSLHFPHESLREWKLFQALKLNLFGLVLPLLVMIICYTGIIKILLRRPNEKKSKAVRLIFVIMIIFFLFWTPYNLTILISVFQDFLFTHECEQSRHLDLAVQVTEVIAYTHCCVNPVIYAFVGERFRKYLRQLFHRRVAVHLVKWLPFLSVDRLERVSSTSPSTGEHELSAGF

[3] = molecular target: T3, C-C chemokine receptor type 1 (Homo sapiens, UniProt P32246); assay: biochemical
T3 sequence (P32246 whole entry): T2 sequence (whole entry)

[4] = molecular target: T1, C-C chemokine receptor type 2; assay: Displacement of [3H]-CCR2-RA-[R] from human TEV protease site linked CCR2b expressed in human U20S cell membranes co-expressing Gal4-VP16 transcription factor after 120 mins by scintillation spectrometry
Target sequence in this assay (P41597 whole entry, the tested form may be a part): as the sequence (P41597 whole entry, looked up, the tested form may be a part) above

[5] = molecular target: T3, C-C chemokine receptor type 1; assay: Antagonist activity at human TEV protease site linked CCR1 expressed in human U20S cell membranes co-expressing Gal4-VP16 transcription factor assessed as reduction in CCL3-induced G-protein activation preincubated for 30 mins in presence of CCL3 followed by incubation of 90 mins by [35S]GTPgammaS binding assay; type: functional
Outline: (§1)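 Stably transfected U2OS membranes (10 μg; human CCR1 or CCR2b) in 50 mM Tris-HCl pH 7.4 with 5 mM MgCl2, 100 mM NaCl, 1 mM EDTA, 0.05% BSA, 10 μM GDP and 10 μg saponin. Preincubated with graded compound plus 8 nM CCL3 (CCR1) or 20 nM CCL2 (CCR2), then 0.3 nM [35S]GTPγS for 90 min at 25 °C.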

[6] = molecular target: T1, C-C chemokine receptor type 2; assay: Inverse agonist activity at human TEV protease site linked CCR2b expressed in human U20S cell membranes co-expressing Gal4-VP16 transcription factor assessed as decrease in basal activity at 100 uM after 90 mins in presence of GDP by [35S]GTPgammaS binding assay relative to control; type: functional
Outline: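 Basal G-protein activation on human CCR2b U2OS membranes (10 μg) plus 10 μg saponin and 10 μM GDP, pH 7.4 Tris buffer with NaCl, EDTA and BSA, no CCL2. Compound preincubated 30 min at 25 °C, then 90 min with 0.3 nM [35S]GTPγS. Bound label measured after filtration; change from basal.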
Target sequence in this assay (P41597 whole entry, looked up, the tested form may be a part): as the sequence (P41597 whole entry, looked up, the tested form may be a part) above

[7] = molecular target: T1, C-C chemokine receptor type 2; assay: Antagonist activity at human TEV protease site linked CCR2b expressed in human U20S cell membranes co-expressing Gal4-VP16 transcription factor assessed as reduction in CCL2-induced G-protein activation preincubated for 30 mins in presence of CCL2 followed by incubation of 90 mins by [35S]GTPgammaS binding assay; type: functional; outline: as §1
Target sequence in this assay (P41597 whole entry, the tested form may be a part): as the sequence (P41597 whole entry, looked up, the tested form may be a part) above

[8] = molecular target: T2, C-C chemokine receptor type 1 (Homo sapiens); assay: Inverse agonist activity at human TEV protease site linked CCR1 expressed in human U20S cell membranes co-expressing Gal4-VP16 transcription factor assessed as decrease in basal activity after 90 mins in presence of 1 uM GDP by [35S]GTPgammaS binding assay relative to control; type: functional
Outline: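 Basal [35S]GTPγS binding on human CCR1 U2OS membranes (10 μg) with saponin, in Tris/MgCl2/NaCl/EDTA/0.05% BSA, pH 7.4, without chemokine. Compound was tested at 100 μM with GDP at 1, 10 or 20 μM. Preincubation was 30 min at 25 °C, then 90 min after adding 0.3 nM [35S]GTPγS. Filtration and scintillation read-out; decrease versus basal.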

Homo sapiens = organism: Homo sapiens; assay: Selectivity ratio of IC50 for human TEV protease site linked CCR1 expressed in human U20S cell membranes co-expressing Gal4-VP16 transcription factor to IC50 for human TEV protease site linked CCR2b expressed in human U20S cell membranes co-expressing Gal4-VP16 transcription factor; type: cell-based

Row | SMILES | inhibition [1] | Ki [3] | Ki ([4]; read-out: Ki) | other results
1 | CC(=O)C1=C(O)C(=O)N(c2cccc(F)c2)C1C1CCCCC1 (stereo unspecified) | 47% |  |  | inhibition [2]: 44%
2 | CCOC(=O)C1=C(O)C(=O)N(c2ccc(C)cc2)C1C1CCCCC1 (stereo unspecified) | 31% | 200 nM |  | 
3 | CC(=O)C1=C(O)C(=O)N(c2ccc(C)cc2)C1C1CCCCCC1 (stereo unspecified) |  | 56 nM | 96 nM | 
4 | CC(=O)C1=C(O)C(=O)N(c2ccc(C)c(C)c2)C1C1CCCCC1 (stereo unspecified) |  | 43 nM | 18 nM | 
5 | Cc1ccc(N2C(=O)C(O)=C(C(=O)OC(C)C)C2C2CCCCC2)cc1 (stereo unspecified) | 6% |  |  | inhibition [2]: 36%
6 | CCC(=O)C1=C(O)C(=O)N(c2ccc(C)cc2)C1C1CCCCC1 (stereo unspecified) |  | 30 nM | 104 nM | 
7 | CC(=O)C1=C(O)C(=O)N(c2ccc(C)cc2)C1C1CCCCC1 (stereo unspecified) |  | 56 nM | 81 nM | 
8 | CC(=O)C1=C(O)C(=O)N(c2ccc(C(F)(F)F)cc2)C1C1CCCCC1 (stereo unspecified) |  | 138 nM and 144 nM | 92 nM | 
9 | Cc1ccc(N2C(=O)C(O)=C(C(=O)C(C)C)C2C2CCCCC2)cc1 (stereo unspecified) |  | 40.7 nM and 42 nM | 316 nM | 
10 | CCCC(=O)C1=C(O)C(=O)N(c2ccc(C)cc2)C1C1CCCCC1 (stereo unspecified) |  | 29 nM | 144 nM | Ki ([4]; read-out: pKi (converted)): 138 nM
11 | CC(=O)C1=C(O)C(=O)N(c2ccccc2)C1C1CCCCC1 (stereo unspecified) | 45% |  |  | inhibition [2]: 42%
12 | Cc1ccc(N2C(=O)C(O)=C(C(=O)C3CC3)C2C2CCCCC2)cc1 (stereo unspecified) |  | 18.2 nM and 19 nM | 160 nM | 
13 | CC(=O)C1=C(O)C(=O)N(c2cccc(C(F)(F)F)c2)C1C1CCCCC1 (stereo unspecified) |  |  | 305 nM | inhibition [2]: 25%; Ki ([4]; read-out: pKi (converted)): 288 nM
14 | CCCCC(=O)C1=C(O)C(=O)N(c2ccc(C)cc2)C1C1CCCCC1 (stereo unspecified) |  | 31 nM | 158 nM | Ki ([4]; read-out: pKi (converted)): 155 nM
15 | CC(=O)C1=C(O)C(=O)N(c2ccc(C)cc2)C1c1cccc(Cl)c1 (stereo unspecified) | 19% | 198 nM |  | 
16 | O=C(C1=C(O)C(=O)N(c2ccc(Br)cc2F)C1C1CCCCC1)c1ccccc1 (stereo unspecified) |  | 28 nM | 66 nM | 
17 | CC(=O)C1=C(O)C(=O)N(c2cccc(Cl)c2)C1C1CCCCC1 (stereo unspecified) |  | 525 nM and 541 nM | 239 nM | 
18 | CC(=O)C1=C(O)C(=O)N(c2ccc(C)cc2)C1c1ccc(Cl)cc1 (stereo unspecified) |  | 67 nM | 207 nM | 
19 | COc1ccc(C2C(C(C)=O)=C(O)C(=O)N2c2ccc(C)cc2)cc1 (stereo unspecified) | 5% | 541 nM |  | 
20 | O=C(C1=C(O)C(=O)N(c2ccc(Br)cc2F)C1C1CCCCC1)C1CC1 (stereo unspecified) |  | 5 nM | 15 nM | IC50 ([5]; read-out: IC50): 950 nM; IC50 ([5]; read-out: pIC50 (converted)): 933 nM; Imax [6]: 27%; IC50 ([7]; read-out: IC50): 330 nM; IC50 ([7]; read-out: pIC50 (converted)): 288 nM; Activity [8]: Active; Ratio IC50 (Homo sapiens): 3

Row | SMILES | inhibition [1] | Ki [3] | Ki ([4]; read-out: Ki) | other results
21 | CC(=O)C1=C(O)C(=O)N(c2ccc(Cl)cc2)C1C1CCCCC1 (stereo unspecified) |  | 38.9 nM and 40 nM | 19 nM | 
22 | Cc1ccc(N2C(=O)C(O)=C(C(=O)C(C)(C)C)C2C2CCCCC2)cc1 (stereo unspecified) |  | 22 nM | 158 nM | Ki ([4]; read-out: pKi (converted)): 155 nM
23 | CC(=O)C1=C(O)C(=O)N(c2cccc(C)c2)C1C1CCCCC1 (stereo unspecified) |  | 500 nM | 265 nM | 
24 | COc1cccc(C2C(C(C)=O)=C(O)C(=O)N2c2ccc(C)cc2)c1 (stereo unspecified) | 0% |  |  | inhibition [2]: 28%
25 | CC(=O)C1=C(O)C(=O)N(c2ccc(Br)cc2)C1C1CCCCC1 (stereo unspecified) |  | 24 nM | 17 nM | 
26 | CCc1ccc(N2C(=O)C(O)=C(C(C)=O)C2C2CCCCC2)cc1 (stereo unspecified) |  | 168 nM | 66 nM | Ki ([4]; read-out: pKi (converted)): 64.6 nM
27 | CC(=O)C1=C(O)C(=O)N(c2ccc(C)cc2)C1c1ccccc1 (stereo unspecified) | 39% | 162 nM |  | 
28 | CC(=O)C1=C(O)C(=O)N(c2ccc(C)cc2F)C1C1CCCCC1 (stereo unspecified) |  | 27.5 nM and 29 nM | 37 nM | 
29 | CC(=O)C1=C(O)C(=O)N(c2ccc(Br)cc2F)C1c1cccc(Br)c1 (stereo unspecified) |  | 65 nM | 216 nM | 
30 | CC(=O)C1=C(O)C(=O)N(c2ccc(Br)cc2F)C1C1CCCCC1 (stereo unspecified) |  |  | 6 nM | IC50 ([5]; read-out: IC50): 590 nM; IC50 ([5]; read-out: pIC50 (converted)): 550 nM; IC50 ([7]; read-out: IC50): 30 nM; Activity [8]: Active; Ratio IC50 (Homo sapiens): 19
31 | CC(=O)C1=C(O)C(=O)N(c2ccc(C)cc2)C1c1ccc(C)cc1 (stereo unspecified) | 36% | 195 nM and 198 nM |  | 
32 | CC(=O)C1=C(O)C(=O)N(c2ccc(C)cc2)C1C1CCCCCCC1 (stereo unspecified) |  | 57 nM | 170 nM | Ki ([4]; read-out: pKi (converted)): 162 nM
33 | COc1ccc(N2C(=O)C(O)=C(C(C)=O)C2C2CCCCC2)cc1 (stereo unspecified) |  | 260 nM | 217 nM | Ki ([4]; read-out: pKi (converted)): 214 nM
34 | CC(=O)C1=C(O)C(=O)N(c2ccc(C)cc2)C1c1ccc(Br)cc1 (stereo unspecified) |  | 85.1 nM and 87 nM | 214 nM | 
35 | CC(=O)C1=C(O)C(=O)N(c2ccc(C)cc2)C1c1cccc(C)c1 (stereo unspecified) | 11% |  |  | inhibition [2]: 47%
36 | CC(=O)C1=C(O)C(=O)N(c2ccc(C)c(F)c2)C1C1CCCCC1 (stereo unspecified) |  | 47.9 nM and 49 nM | 57 nM | 
37 | Cc1ccc(N2C(=O)C(O)=C(C(=O)c3ccccc3)C2C2CCCCC2)cc1 (stereo unspecified) | 37% | 77 nM |  | 
38 | CC(=O)C1=C(O)C(=O)N(c2ccc(C)cc2)C1c1cccc(Br)c1 (stereo unspecified) | 19% | 181 nM |  | 
39 | O=C(C1=C(O)C(=O)N(c2ccc(Br)cc2F)C1c1cccc(Br)c1)C1CC1 (stereo unspecified) | 45% | 50 nM |  | IC50 ([5]; read-out: IC50): 8640 nM; IC50 ([5]; read-out: pIC50 (converted)): 8510 nM; Imax [6]: 58%; IC50 ([7]; read-out: IC50): 8770 nM; Activity [8]: Active
